Assay outcomes from PubChem BioAssay.
The sample as a whole holds a higher share of hits than the screen did.
T cruzi inh – T. cruzi replication inhibition | T. cruzi beta-gal in NIH3T3, luminescence, 90 h | 300,000 tested, 1.4% active | inhibition, % (test concentration not listed) | AID 1885;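 active = mean inhibition across valid replicates above about 55%, limit read from the data; inconclusive = mean below that limit but half or more replicates reach it; inactive = mean below it, under half of replicates reach it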;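 also: signal also drops with host cell toxicity which is not excluded here; 0% = plate median of DMSO wells and 100% = zero luminescence signal; higher percent means less beta-gal luminescence so fewer parasites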
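Assay system: NIH/3T3 fibroblasts plus reporter T. cruzi. Amount: NIH/3T3 cells, 5,000 per well. Buffer or medium: DMEM, 2% fetal bovine serum. Doses: compound pinned at 50 nL/well, DMSO. Schedule: ≥90 h infection period, 3 h prior cell attachment. Signal: luminescent β-galactosidase signal after 60 min lysis. Read-out: parasite load inhibition, %.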
PolyA inh – yeast polyadenylation inhibition; S. cerevisiae SKY197-pL101 polyadenylation reporter, beta-gal luminescence; efflux-impaired pdr1/pdr3 knockout yeast; score 100 = 6 SD above DMSO; activity score, % at 12 µM; 300,000 tested, 0.02% active; AID 1875;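 active = lowest replicate activity score at least 50, where 100 means six control SD above control mean; inconclusive = lowest score under 50 but half or more replicates reach 50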;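 also: yeast exposed to compound for 9 h at 30 °C; higher score means more reporter readthrough which indicates perturbed polyadenylation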
NALP1 inh – inhibitors of NALP1 inflammasome in yeast | S. cerevisiae NALP1/ASC/caspase-1 growth, X-gal OD620, 72 h | inhibition, % at 10 µM | 280,000 tested, 0.61% active; in the data active = inhibition mostly above about 24%, no sharp cut-off; inactive = mostly below about 32%
NALP3 yeast inh – blocks the NALP3 inflammasome reconstituted in yeast | Yeast reconstituted NLRP3/ASC/caspase-1, beta-gal luminescence, 24 h | inhibition, % at 10 µM | 330,000 tested, 0.39% active;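 active = inhibition of 50% or more; inactive = inhibition below 50%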;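 also: plate controls were induced DMSO wells for no effect and uninduced yeast grown without galactose for full effect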
Calb FLC – C. albicans growth modulation with fluconazole; 300,000 tested, 0.57% active; AID 1979; growth inhibition, % (test concentration not listed); C. albicans CaCi-2 + fluconazole, Alamar Blue growth, 48 h;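 active = growth inhibition above about 58% in most replicates, limit read from the data, passing the limit was not always enough; inconclusive = exactly half the replicates above a set limit; inactive = most replicates below a set limit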;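 also: all wells also contain fluconazole at 8 µg/ml as a sub-toxic cotreatment; 0% = median of DMSO wells and 100% = median of geldanamycin control wells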
Lmaj promast – inhibitors of Leishmania major promastigote growth | Leishmania major promastigotes, resazurin fluorescence viability | inhibition, % at 10 µM | 200,000 tested, 9% active; in the data active = inhibition above about 50%;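 also: promastigotes grown with compound for 44 hours at 28 °C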
An asterisk follows results filed as active; u = inconclusive; x = not tested or not shown.

SMILES | T cruzi inh | PolyA inh | NALP1 inh | NALP3 yeast inh | Calb FLC | Lmaj promast
CCN1CCN(c2ccc(Cl)cc2NC(=O)c2ccco2)CC1 | x | x | x | 10.8 | x | x
O=C1CSC(c2c(F)cccc2Cl)N1c1cccc(F)c1 (configuration not stated) | -16.6 | 1.1 | 20.8 | 1.9 | -1.1 | 88.2*
Cc1cc(C)cc(N(CC(=O)NCc2ccco2)C(=O)CCC(=O)Nc2nccs2)c1 | 14.7 | -19.3 | -21.6 | -3.5 | -5.8 | 77.7*
COC(=O)CSc1nc(N)c2c3c(sc2n1)CCCC3 | 5.3 | -6.3 | 18.1 | 11.7 | 0.1 | 70.6*
Cc1onc(-c2ccccc2)c1C(=O)NC(=S)NNC(=O)c1ccc(O)cc1 | -3.4 | -6.3 | 19.9 | 20.7 | 3.7 | -0.1
COc1ccc(OCC2CCCN(Cc3nc(CC4CC4)no3)C2)cc1 (configuration not stated) | 16.5 | -7.5 | 4.8 | 42.6 | -19.5 | -2.9
COc1ccc(/C=C2\C(=O)c3ccccc3OC2c2ccccc2)cc1 (configuration not stated) | -9.0 | -10.8 | -0.1 | 2.9 | -14.7 | x
CCOc1ccccc1N(CC(=O)NC1CCCCC1)C(=O)CCC(=O)Nc1cc(C)ccn1 | x | -8.0 | 4.8 | 26.0 | -6.6 | x
O=C(Nc1cc([N+](=O)[O-])ccc1Cl)C(Sc1ccccc1)c1ccccc1 (configuration not stated) | -0.2 | -6.7 | 13.6 | -9.9 | -12.1 | 96.1*
COc1cccc(OC)c1C(=O)N1CCN(C(=O)c2ccc(-c3ccccc3)cc2)CC1 | 6.3 | 8.1 | 1.4 | 26.5 | -13.0 | x
Cn1ccnc1/C(=N\NC(=O)c1ccccc1)c1cccc([N+](=O)[O-])c1 | 4.1 | 6.1 | 2.9 | 6.6 | u | 8.9
CN(C)S(=O)(=O)c1cccc(NC(=O)NCCCl)c1 | -13.1 | 13.5 | 1.2 | -0.8 | 2.9 | x
CCOC(=O)N/N=C(/C)c1ccc([N+](=O)[O-])o1 | 57.5* | -5.9 | -12.6 | 8.8 | 18.9 | 96.1*
COc1cc(OC)cc(C(=O)Nc2nc3ccccc3[nH]2)c1 | 9.4 | 9.7 | -3.9 | 18.9 | -13.4 | 64.0*
O=C(O)c1cnc(-c2ccccc2)nc1Sc1ccccc1Cl | -7.3 | 0.6 | -5.6 | 5.1 | 96.0* | -1.9
Cc1ccc2c(c1)cc(CN(Cc1cccnc1)C(=O)c1ccccc1)c1nnnn12 | 21.0 | -11.9 | -9.8 | 15.1 | 10.3 | 47.5
O=C(c1c(Cl)cccc1Cl)N1CCN(c2ncccn2)CC1 | -21.8 | -10.5 | 8.6 | 43.9 | 1.0 | x
C=CCn1c(=O)c(C(=O)NC2CC2)c(O)c2cc(OC)c(OC)cc21 | -17.1 | -11.9 | 3.7 | 22.7 | -5.2 | x
O=c1c(Cl)c(NCc2ccc(F)cc2)cnn1C12CC3CC(CC(C3)C1)C2 | 16.5 | -23.6 | -17.4 | 31.0 | 42.3 | 72.5*
CCOC(=O)C1CCN(Cc2cccc(Oc3ccc(Cl)cc3)c2)CC1 | 0.8 | -10.0 | 13.9 | 17.9 | -25.6 | x
O=C(NC1CCCC1)C(c1ccc(Cl)cc1)N1CCc2ccccc21 (configuration not stated) | 42.9 | 7.1 | 6.2 | 4.7 | -14.6 | 7.0
O=C(COc1ncnc2ccccc12)Nc1ccc(Cl)c([N+](=O)[O-])c1 | 41.4 | -9.2 | 34.2 | -9.6 | 21.8 | 72.1*
O=C(Nc1ccc(Cl)c(Cl)c1)N1CCSCC1 | -5.1 | 0.0 | 15.8 | 9.4 | -10.5 | 74.0*
O=c1oc(-c2ccc(Br)cc2)nc2ccccc12 | 8.7 | -1.8 | 6.4 | 22.3 | 8.8 | x
Cc1ccc(C(=O)NN2C(=O)CSC2=S)cc1 | -15.8 | -6.2 | 6.6 | 2.8 | -9.4 | 49.5
SMILES | T cruzi inh | PolyA inh | NALP1 inh | NALP3 yeast inh | Calb FLC | Lmaj promast
CCOC(=O)c1sc2c(c1C)c(=O)n(Cc1ccccc1)c(=O)n2CCN(C)C | 58.6* | -14.6 | -3.8 | 21.5 | 8.7 | x
CC(/C=N/NC(=O)c1nnn(-c2nonc2N)c1C(C)C)=C\c1ccco1 | 2.8 | 3.1 | 13.8 | 6.2 | 11.3 | x
O=C(N/N=C/c1ccc([N+](=O)[O-])o1)C(O)c1ccccc1 (configuration not stated) | 75.8* | 6.7 | x | 7.1 | -1.8 | x
Cc1cc(C)c(NS(=O)(=O)c2ccc(NC(=O)/C=C/C(=O)O)cc2)c(C)c1 | -5.3 | 1.7 | 51.3* | -7.3 | -17.8 | 19.1
O=C1c2cccc(OCC(=O)N3CCCc4ccccc43)c2CCN1Cc1ccc(F)cc1 | 7.4 | 0.8 | 25.0 | 3.3 | -4.1 | 95.3*
O=C(/C=C/c1ccccc1Cl)c1ccccc(=O)c1O | 57.9* | 1.5 | 5.4 | x | 6.6 | 100.3*
S=C(NCCc1ccccc1)N1CCN(C(=S)NCCc2ccccc2)CC1 | x | x | x | 13.9 | x | x
C=CC[n+]1c(-c2ccc(C)cc2)csc1Nc1c(C)n(C)n(-c2ccccc2)c1=O | 65.5* | -13.1 | -3.4 | 16.9 | -27.5 | 3.7
CN(C)S(=O)(=O)c1cccc(NC(=O)COC(=O)COc2ccccc2[N+](=O)[O-])c1 | -13.0 | 3.6 | -7.6 | -3.4 | 4.4 | -7.5
CC(=O)Nc1ccc(S(=O)(=O)N(CCCN2CCOCC2)Cc2cccs2)cc1 | 0.2 | -8.5 | -3.7 | 8.2 | 42.5 | 12.9
COc1cccc(NC(=S)N2CCC(N(C)CC3CCCO3)CC2)c1 (configuration not stated) | -1.0 | 10.5 | 7.7 | 10.0 | -3.0 | 94.3*
CC(C)(CO)Nc1nc(N2CCCC2)nc(N2CCCC2)n1 | 4.0 | -5.1 | 6.2 | -2.5 | 6.0 | 100.0*
CC(=O)n1cc([C@@H]2C=C(C(=O)N3CCOCC3)O[C@H](OCc3ccc(CO)cc3)C2)c2ccccc21 | 26.1 | 6.0 | 6.7 | 2.5 | 1.8 | 23.3
CCC(C)[C@H](NC(=O)NCc1ccco1)C(=O)OC (some centres not stated) | x | 7.4 | 21.7 | -2.4 | 9.6 | x
Cc1ccc(Nc2ncc(C(=O)NCCCN3CCN(C)CC3)c3ccccc23)cc1Cl | 6.1 | 3.2 | 32.0 | -2.1 | 4.4 | 84.1*
COc1ccc(CN2CCN(Cc3ccon3)CC2CCO)c(C)c1C (configuration not stated) | 3.1 | 1.1 | x | 8.5 | -4.2 | x
c1ccc(COCCN2CCN(CCOCc3ccccc3)CC2)cc1 | 51.2 | 6.3 | 3.6 | -13.8 | -19.1 | 95.2*
COCCCn1c(=O)c2sccc2n2c(CCCC(=O)NCc3ccccc3)nnc12 | -29.3 | -1.3 | 4.3 | 8.7 | u | x
CC(C)(C)Nc1nc(OCC#N)nc(N2CCCCC2)n1 | 15.7 | -15.1 | 9.8 | -0.1 | -3.2 | 35.3
COc1ccc(CN2CCN(C3CCC3)CC2CCO)cc1C (configuration not stated) | -11.9 | -3.2 | 1.6 | 15.2 | 8.9 | x
